The EternaBench riboswitch data

Tested on: MS2 coat protein
Test: apparent Kd, MS2 coat protein; higher = weaker binding; RNA-MaP array
Procedure, shortened: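 Incubations were done at room temperature with fluorescently labeled MS2 coat protein at 1.5 nM to 3 μM and designed RNAs transcribed on an Illumina sequencing chip from sequenced DNA templates, with or without input ligand. Apparent Kd is the median of binding curves fitted for each cluster. Designs with fewer than 10 measured clusters were excluded.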

[1] = designed as: OFF switch for flavin mononucleotide, no ligand
[2] = ligand present: flavin mononucleotide, designed as: OFF switch for flavin mononucleotide
[3] = designed as: ON switch for flavin mononucleotide, no ligand
[4] = ligand present: flavin mononucleotide, designed as: ON switch for flavin mononucleotide
[5] = designed as: ON switch for tryptophan, no ligand
[6] = ligand present: tryptophan, designed as: ON switch for tryptophan

Sequence	apparent Kd [1] [nM]	apparent Kd [2] [nM]	apparent Kd [3] [nM]	apparent Kd [4] [nM]	further results
UAGCGGACUGUGAGGAUAUAGCAAAUUCAACAAUUCUAGAAGGCACAUGAGGAUCACCCAUGUAGAGUGAUUAA	38.5	70.7			
ACAUGAGGAUCACCCAUGUCUCGGGUGCCGGUUUUUACCUAGAGAAGGUGCGCAACGCUGUCACGCAAGGAUAUCUCACGAACA	231	184			
CAUCCUCUUUGACAUGAGGAUCACCCAUGUAUUGCAGUGACCAGAAGGCGUUCCCACAAAGUGGACGAGGAUAUGGAAAAGCCG	193	184			
UCUUCCCGCUUAGGAUAUCUUGCUAAUUUGUGUAGAGAAGGAAGUGUAAACAUGAGGAUCACCCAUGUGGCCUCCAGAUAAAGC	12.1	14.9			
GAACAUGAGGAUCACCCAUGUAGACGCAGGCUAAUAGAAUCGAGAAGGGCUAUAUGGGAACGCCAGCAGGAUAUCGGAGGUCAA			84	49.1	
AGGAGACGCAAGGAGGAUAUUCAUAUGGUAACAUGAGGAUCACCCAUGUAGUUCUAGUUGGGACUGAAGAAGGCCUUGCUAGCGCA			21.7	11.3	
UGUGGAACGGAAGGAUAUGGUCACCGAUGGUCUCCAGAAGGUCCGGGUGACCGAACAAUACAUGAGGAUCACCCAUGUAGCAAA	7	6.84			
UAUUUGUUGAAGAAGGAGCGUACAUGAGGAUCACCCAUGUCCAACGUCUACGCGGGUUAUGUUAGCUAGGAUAUUCCGAAAUGG	28.3	22.1			
UUAUAGAGAGGAUAUACAUGAGGAUCACCCAUGUUAUUACCAAGCUUGAUGGGUAUGCGUAGAAGGCUCAUGAA	19.1	35			
AAUAAGAGCUCGGAUACCAGCGAAAACAGGCACAUGAGGAUCACCCAUGUUAACGCACUGCGCCCUUGGCAGCCGCACGUGUGUC					apparent Kd (designed as: ON switch for theophylline, no ligand): 25.1 nM; apparent Kd (ligand present: theophylline, designed as: ON switch for theophylline): 12 nM
UGACUGGUCGGAGGAUAUGGCAACACGUUUUCGCCAGAAGGCCGACAUGAGGAUCACCCAUGUGGGACACUAGGGCGACUUCCU	166	35.8			
UGAGUGAAGGAGAAGGGUCUUCAGGAAAUACGGAAAUAACAUGAGGAUCACCCAUGUUCAAGCAGACAGGAUAUCCAAUGUUGG			18.8	14.6	
GUGCAAAACCAGAAGGGACAUUAAAGGGUAAAGUCAGGAUAUGGCACAUGAGGAUCACCCAUGUAGACUAGACGCGUUAUUUUC			9.99	9.11	
CUUAUGAUCGAGGAUAUCACAAAUGGGCAGCGUUGAGAAGGCGACACAUGAGGAUCACCCAUGUAAUCAACAGU	18.4	15.9			
UCGUCAUUGAACAGCACAUGAGGAUCACCCAUGUUUAGAUCUAGAAGGCCUUUCUCGAAGACCCAGGAGGAUAUAGUGAAGUGG	21.8	18.7			
CGGCAUGGAACAGGAUAUGGGUAAUUCAUUUGACCAGAAGGGUUCUUCAGCAGCCGUUGCACAUGAGGAUCACCCAUGUCAUAU			29.7	10	
AGAAGCUAAUCCGGCUCAUACAUGAGGAUCACCCAUGUUUUCAGAAGGGAGUCCGUCGCACCGACUCAGGAUAUGAUUCAAGAA			15.6	21.8	
CAAUGACCCAAGGAUAUCUGCAGACGCGAGCCCAGAGAAGGUGGGACAUGAGGAUCACCCAUGUUCUCGUGUGA	37	73.1			

Sequence	apparent Kd [1] [nM]	apparent Kd [2] [nM]	apparent Kd [3] [nM]	apparent Kd [4] [nM]	further results
AAGCUCUCAGGAUAUACAUGAGGAUCACCCAUGUGGUCGUAUUUAAAGUGGAGCAGCAGUAGAAGGGAGGCGAC	24.5	20.4			
GAGGUAACGUAGAAGGCGAGGGCAAUACCUGUUCGAGGAUAUACUAUUAGACAUGAGGAUCACCCAUGUGGAGAUUGAUCGUCA	241	339			
GGACACGAAGGAUAUACCCAAUGCCUGAGAAAACUCAUGGGACAUGAGGAUCACCCAUGUAGAAGGUCGUUAAA	558	416			
CAAUGAAACAUUCAGGAUAUGGUACAAGGAACAUGAGGAUCACCCAUGUCAAGAAAAGAAAAUCACCAGAAGGGAACAAGACAAAA			41.5	32.3	
GGAAAGUCUGAGAAGGGAUGAAGACAUGAGGAUCACCCAUGUGAAGGCCACUGGCUCCACAAGUAUCAGGAUAUCAGCAUAGCG			36.3	20.6	
GGAUUUGAUCCAGGAUAUUAACAAUCCUCAGAUCAAAAUACAUGAGGAUCACCCAUGUACUCAAAUAAGAAGGGGAUGGCGGCC	25.7	20.5			
AUGUCCUAAACGGCCGCCACUUACAUGAGGAUCACCCAUGUUUACCGAUAUGGUUGUUGCUUUCCAAGGACCGGGUUUAAUCUGC					apparent Kd (designed as: OFF switch for tryptophan, no ligand): 12.7 nM; apparent Kd (ligand present: tryptophan, designed as: OFF switch for tryptophan): 13.5 nM
CGUACAGUCGAAGGAUAUUCGCGGGAGUUUGCCGAAGAAGGUCGCUAGUAGGGUGACAUGCUGUGACAUGAGGAUCACCCAUGU	165	239			
AGUACCAAUGAGGAUACCAGAGUGCGACGCCGAAACCUUGACAUGAGGAUCACCCAUGUACUCCCUUGGCAGCCUGUACUUGCCA					apparent Kd (designed as: OFF switch for theophylline, no ligand): 35.9 nM; apparent Kd (ligand present: theophylline, designed as: OFF switch for theophylline): 82.6 nM
GCAAAUGCUGAGAAGGUGAUGAAUAACUCCUCGAUGUAACUUGACAUGAGGAUCACCCAUGUCAUCAAGGAUAUCAAAGUGAAC	9.54	16.2			
GCGACAUGAGGAUCACCCAUGUGCCUCGUGUUAUUCUCUUUAAGAAGGAACGGGUAGCUCUAUUGUUAGGAUAUUAAUGGAAUU	689	724			
GGCGUCCAAUUGCAGGAUAUCGGCCGAACAACAUGAGGAUCACCCAUGUCUUGCCACAAUCAUGCCGAGAAGGGCAGAAGAACGUG			21	10.1	
AAGGACAUGAGGAUCACCCAUGUAGAGGAGCGAGGACCGGUACGGCCGCCACUCGGUGACAUUCGAUAAUGCCGAAUAAGACAUC					apparent Kd [5]: 23.6 nM; apparent Kd [6]: 22.6 nM
AACCACGAGUCGGCCGCCACUUGCAACUAGUUUCAGAAGCAGAAACAUGAGGAUCACCCAUGUCGAAGGACCGGGACUUUACAGG					apparent Kd [5]: 23.2 nM; apparent Kd [6]: 18.7 nM
UCGAACGGGCAAGGAUAUCGAAGAUCCAAAAUUCGAGAAGGUGCAUGUGAUCGUCCGGUGUCACAUGAGGAUCACCCAUGUCAA	354	179			
AUAUGUUGAGGAUAUACAUGAGGAUCACCCAUGUAAUAUGAACGGAAUGAUUUAAGGAGUAGAAGGCAACACCA	12.8	24.4			
GUACCACUCAAGAAGGACCUAGUUCACUAACCUGUGACAUGAGGAUCACCCAUGUGGCUAUUGCGGUAGGAUAUUGAAGACCGG			157	69.1	
CGCGGAACAUGAGGAUCACCCAUGUUAUGUAACAGCAAACUAAGAAGGCGUUAUAUAAGUAUGGACGAGGAUAUUAGCUUGAGU			24.3	8.8	
